# Measured values: ChEMBL document CHEMBL1255334
# Activity calls are given as the source filed them. The rule behind the calls is not given here.
# Columns and labels:
# Type in all cases: functional, organism-based
# [1] = system: Mycobacterium tuberculosis; assay: Antibacterial activity against Mycobacterium tuberculosis containing pncA gene with C deletion at nt 99 assessed as at 100 mg/liter
# Procedure, shortened: (§1)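 Clinical M. tuberculosis isolates first grown on Löwenstein-Jensen medium 3 to 4 weeks at 37°C. Radiometric BACTEC 460 test in acidified PZA test medium. Inoculum: ~McFarland 1 suspension grown in 12B medium until growth index (GI) >300. Paired vials per strain: drug-free control and PZA 100 mg/liter. Read when control GI reached 200. Resistant if PZA-vial GI >11% of control GI, susceptible if <9%.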
# [2] = system: Mycobacterium tuberculosis; assay: (§2) Antibacterial activity against Mycobacterium tuberculosis containing wild type PZase assessed as at 100 mg/liter; procedure, shortened: as §1
# [3] = system: Mycobacterium tuberculosis; assay: as §2; procedure, shortened: as §1; remark: listed apart in the source
smiles,measurement,setting,value
NC(=O)c1cnccn1,Activity,[1],inactive
same,Activity,[2],Active
same,Activity,[3],inactive
